Results from paper PMC7717452 (Journal of Enzyme Inhibition and Medicinal Chemistry, 2020).
“And” between values parts separate entries of the source, which are not always exact repeats. Equal entries are not always repeated. Where two headings read alike, the source gives them in different places.

Experiments:
[1] = biological target: T1, LiTryS (Leishmania infantum trypanothione synthetase) (Leishmania infantum, UniProt A4I2Z3); test: TryS activity end-point assay; assay type: biochemical; settings: for IC50: ± 2σ, ∼30 assumed for 50 ± 5% inhibition at 30 µM; for % TryS inhibition at 30 µM, LiTryS: NA = not active (enzyme activity > 95%)
T1 sequence (A4I2Z3 1-652): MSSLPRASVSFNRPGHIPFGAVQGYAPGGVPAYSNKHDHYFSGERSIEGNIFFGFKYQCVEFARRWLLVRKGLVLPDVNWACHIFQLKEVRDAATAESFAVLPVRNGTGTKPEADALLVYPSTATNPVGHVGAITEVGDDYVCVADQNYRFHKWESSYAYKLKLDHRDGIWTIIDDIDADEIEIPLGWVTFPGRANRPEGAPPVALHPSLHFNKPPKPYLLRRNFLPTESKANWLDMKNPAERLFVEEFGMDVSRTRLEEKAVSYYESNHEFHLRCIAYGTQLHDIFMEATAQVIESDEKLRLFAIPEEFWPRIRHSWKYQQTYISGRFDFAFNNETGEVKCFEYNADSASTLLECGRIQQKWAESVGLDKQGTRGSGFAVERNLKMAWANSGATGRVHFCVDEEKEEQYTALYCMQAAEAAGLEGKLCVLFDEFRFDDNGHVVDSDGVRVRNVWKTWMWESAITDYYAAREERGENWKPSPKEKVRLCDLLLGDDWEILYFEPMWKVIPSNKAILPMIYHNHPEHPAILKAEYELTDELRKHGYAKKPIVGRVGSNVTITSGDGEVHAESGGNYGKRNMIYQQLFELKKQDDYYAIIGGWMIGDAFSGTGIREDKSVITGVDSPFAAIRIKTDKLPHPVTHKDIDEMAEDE
Procedure, shortened: (§1)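 Recombinant TryS end-point assay in 100 mM HEPES pH 7.4 with 5 mM DTT, 10 mM MgSO4 and 0.5 mM EDTA. ATP was 150 µM and spermidine 2 mM. GSH was 0.25 mM for LiTryS, 0.05 mM for TbTryS and 0.57 mM for TcTryS. Enzyme started the reaction and BIOMOL Green stopped it after 15 min. A650 was read after 20 min at room temperature. Values were corrected with no-enzyme blanks and for compound interference with phosphate. At least quadruplicates; IC50 is given ± 2σn-1.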

TbTryS = biological target: T2, TbTryS (Trypanosoma brucei brucei, UniProt Q8IEX1); test: TryS activity end-point assay; assay type: biochemical; settings: IC50 value, TbTryS, ± 2σ; ~30 assumed for 50 ± 5% inhibition at 30 µM
T2 sequence (Q8IEX1 1-627): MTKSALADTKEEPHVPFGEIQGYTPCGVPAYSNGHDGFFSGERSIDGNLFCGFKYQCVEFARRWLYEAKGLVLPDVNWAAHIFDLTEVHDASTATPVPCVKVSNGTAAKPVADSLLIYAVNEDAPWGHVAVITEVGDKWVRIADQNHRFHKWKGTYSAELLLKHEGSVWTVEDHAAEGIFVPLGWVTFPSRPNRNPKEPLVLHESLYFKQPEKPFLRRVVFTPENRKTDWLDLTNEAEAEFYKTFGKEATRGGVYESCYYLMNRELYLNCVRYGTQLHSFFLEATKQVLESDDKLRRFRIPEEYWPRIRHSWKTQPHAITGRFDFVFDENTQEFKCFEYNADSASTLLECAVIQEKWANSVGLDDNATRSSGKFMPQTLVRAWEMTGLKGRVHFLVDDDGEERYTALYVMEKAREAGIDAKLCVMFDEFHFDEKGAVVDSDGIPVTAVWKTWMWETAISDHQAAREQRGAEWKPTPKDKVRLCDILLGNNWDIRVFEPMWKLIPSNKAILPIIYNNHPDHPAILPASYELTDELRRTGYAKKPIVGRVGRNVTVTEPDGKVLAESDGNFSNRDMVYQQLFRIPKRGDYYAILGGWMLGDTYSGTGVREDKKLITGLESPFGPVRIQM
Procedure, shortened: as §1

[2] = tested on: L. braziliensis amastigotes; test: Macrophage infection assay, L. braziliensis amastigotes; assay type: cell-based, Leishmania braziliensis; settings: for activity at 10 µM: Leishmania braziliensis, Macrophage, read-out: % infection by L. braziliensis at 10 µM; for activity at 10 µM / % infection by L. braziliensis at 5 µM: 24 h; for SI, L. braziliensis amastigotes: selectivity index, macrophage CC50 and amastigote EC50; for % infection by L. braziliensis at 5 µM: relative to infected non-treated macrophages
Procedure, shortened: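 J774 macrophages were plated on coverslips at 1 × 10^5 cells/mL in DMEM with 1% FBS. They were infected with stationary-phase L. braziliensis promastigotes (MHOM/BR/01/BA788; 1:20) for 2 h at room temperature, then 22 h at 35 °C. After washing, cells got test compound (5 or 10 µM, or 10–0.01 µM) in 1% DMSO for 24 h at 37 °C and 5% CO2. Cells were EtOH-fixed and DAPI-stained, and 100–200 macrophages were imaged. % infected cells is relative to DMSO.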

Cytotoxicity assay = assay type: cell-based, mouse; settings: mouse, J774 macrophages (ATCC TIB67), non-infected
Procedure, shortened: (§2)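 J774 mouse macrophages were grown in DMEM with 10% FBS and penicillin/streptomycin at 37 °C in humidified 5% CO2. Cells were seeded at 6 × 10^4 cells/mL and exposed the next day for 24 h to test compound at 100 to 0.001 µM (200 µM for one compound). The WST-1 signal was read at A450. % cytotoxicity was calculated against DMSO-treated and untreated cells, and CC50 is given ± σn–1.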

[3] = tested on: Mouse macrophages from the cell line J774; test: Cytotoxicity assay; assay type: cell-based; settings: read-out: CC50, macrophages; 24 h, non-infected J774
Procedure, shortened: as §2

| SMILES | IC50 ([1]; IC50 value, LiTryS) | activity at 10 µM [2] | further results |
| --- | --- | --- | --- |
| O=C(CN1C(=O)Cc2c([nH]c3ccc(Br)cc23)-c2ccc(Cl)cc21)NC1=NCCS1 [Compound 17] | ~30 µM |  |  |
| O=C(CN1C(=O)Cc2c([nH]c3ccc(Br)cc23)-c2ccc(Cl)cc21)Nc1ncco1 [Compound 18] |  |  | IC50 ([1]; read-out: IC50 value, LiTryS): 20.1 ± 1.5 µM |
| O=C(CN1C(=O)Cc2c([nH]c3ccc(Br)cc23)-c2ccc(Cl)cc21)Nc1ccccc1 [Compound 19] | ~30 µM |  | IC50 (TbTryS): 30 µM |
| CC(C)(C)OC(=O)N1CCN(C(=O)CN2C(=O)Cc3c([nH]c4ccc(Br)cc34)-c3ccc(Cl)cc32)CC1 [Compound 22] | 30 µM and ~30 µM |  |  |
| O=C(CN1C(=O)Cc2c([nH]c3ccc(Br)cc23)-c2ccc(Cl)cc21)N1CCN(c2ncccn2)CC1 [Compound 23] | 12.5 ± 0.2 µM |  |  |
| O=C(CN1C(=O)Cc2c([nH]c3ccc(Br)cc23)-c2ccc(Cl)cc21)N1CCCCC1 [Compound 24, 9-Bromo-3-chloro-5-[2-oxo-2-(piperidin-1-yl)ethyl]-7,12-dihydrobenzo[2,3]azepino-[4,5-b]indol-6(5H)-one] |  |  | % TryS inhibition at 30 µM, LiTryS [1]: 38.6 ± 1.3% |
| O=C(CN1C(=O)Cc2c([nH]c3ccc(Br)cc23)-c2ccc(Cl)cc21)N1CCCC1 [Compound 25] | 0.5 ± 0.2 µM | 68 ± 8% | cytotoxicity at 24 h, 100 µM (Cytotoxicity assay): 69% |
| O=C(CN1C(=O)Cc2c([nH]c3ccc(Br)cc23)-c2ccc(Cl)cc21)N1CCOCC1 [Compound 26] | 2.8 ± 0.7 µM | 29 ± 3% | SI, L. braziliensis amastigotes [2]: 6; CC50 [3]: 10.2 ± 0.2 µM |
| NCCNC(=O)CN1C(=O)Cc2c([nH]c3ccc(Br)cc23)-c2ccc(Cl)cc21 [Compound 27] |  | 68 ± 1% | cytotoxicity at 24 h, 100 µM (Cytotoxicity assay): 36 ± 1% |
| CCN(CC)CCNC(=O)CN1C(=O)Cc2c([nH]c3ccc(Br)cc23)-c2ccc(Cl)cc21 [Compound 28] | 0.5 ± 0.1 µM |  | % infection by L. braziliensis at 5 µM [2]: 38 ± 1 at 5 µM %; SI, L. braziliensis amastigotes [2]: 2; CC50 [3]: 6 ± 1 µM |
| CC(C)(C)OC(=O)NCCNC(=O)CN1C(=O)Cc2c([nH]c3ccc(Br)cc23)-c2ccc(Cl)cc21 [Compound 29] |  |  | % TryS inhibition at 30 µM, LiTryS [1]: 36.7 ± 5.9% |
| O=C(CN1C(=O)Cc2c([nH]c3ccc(Br)cc23)-c2ccc(Cl)cc21)NCCN1CCOCC1 [Compound 30] | 3.3 ± 0.1 µM |  |  |
| O=C(CN1C(=O)Cc2c([nH]c3ccc(Br)cc23)-c2ccc(Cl)cc21)NCCN1CCCCC1 [Compound 31] | 0.8 ± 0.1 µM |  | % infection by L. braziliensis at 5 µM [2]: 49 ± 3 at 5 µM %; SI, L. braziliensis amastigotes [2]: 2; CC50 [3]: 9 ± 1 µM |
| O=C(CN1C(=O)Cc2c([nH]c3ccc(Br)cc23)-c2ccc(Cl)cc21)NCCN1CCNCC1 [Compound 32] | 0.6 ± 0.1 µM | 139 ± 2% | cytotoxicity at 24 h, 100 µM (Cytotoxicity assay): 24 ± 3% |
| CN1CCN(CCNC(=O)CN2C(=O)Cc3c([nH]c4ccc(Br)cc34)-c3ccc(Cl)cc32)CC1 [Compound 33] | 1.1 ± 0.3 µM |  |  |
| NCCCCNC(=O)CN1C(=O)Cc2c([nH]c3ccc(Br)cc23)-c2ccc(Cl)cc21 [Compound 35] | 0.4 ± 0.1 µM | 116 ± 3% | cytotoxicity at 24 h, 100 µM (Cytotoxicity assay): 0% |
